Measurements as given in ChEMBL document CHEMBL3792386, “Design, Synthesis, and Biological Evaluation of Novel Selenium (Se-NSAID) Molecules as Anticancer Agents” (J Med Chem, 2016).
Activity calls are given as the source filed them. No cut-off for these calls is given here.

Tests used:
NCI-H460 = assay: Antiproliferative activity against human NCI-H460 cells assessed as reduction in cell viability after 24 hrs by MTT assay; format: functional, cell-based; conditions: NCI-H460, 24 h
Outline: (§1)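 3000 cells/well incubated in triplicate with serial concentrations of compound for 24, 48 or 72 h at 37 °C. MTT (5.0 mg/mL solution) added 3 h before the end. Formazan dissolved in DMSO, absorbance read at 570 and 630 nm. Viability normalised to vehicle control. IC50 from non-linear regression (variable slope), mean ± SD of triplicates.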

[1] = Antiproliferative activity against human SKOV3 cells assessed as reduction in cell viability after 24 hrs by MTT assay; format: functional, cell-based; conditions: SK-OV-3, 24 h; outline: as §1
HCT-116 [2] = assay: Induction of cell cycle arrest in human HCT116 cells assessed as accumulation at G2/M phase at 5 uM after 12 hrs by propidium iodide staining-based flow cytometry (reference value: 10%); format: functional
HCT-116 [3] = assay: Effect on cell cycle in human HCT116 cells assessed as inhibition of cyclin B1 expression at 1 to 10 uM after 24 hrs by Western blot method; format: functional, cell-based
Outline: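 CRC cells treated at indicated doses for 24 h. Whole-cell lysates made in RIPA buffer with protease and phosphatase inhibitors and cleared at 15,000 rpm for 10 min. Resolved on 4-12% gels, transferred to PVDF, probed for cell-cycle proteins, detected by ECL. Membranes stripped for sequential probing.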

HCT-116 [4] = assay: Induction of apoptosis in human HCT116 cells assessed as late apoptotic cells at 2.5 uM after 24 hrs by annexin V/7-ADD staining-based flow cytometry (reference value: 1.65%); format: functional
HCT-116 [5] = assay: Induction of apoptosis in human HCT116 cells assessed as live cells at 2.5 uM after 24 hrs by annexin V/7-ADD staining-based flow cytometry (reference value: 90.05%); format: functional
MDA-MB-231 = assay: Antiproliferative activity against human MDA-MB-231 cells assessed as reduction in cell viability after 24 hrs by MTT assay; format: functional, cell-based; conditions: MDA-MB-231, 24 h; outline: as §1
[6] = Antiproliferative activity against human PANC1 cells assessed as reduction in cell viability after 24 hrs by MTT assay; format: functional, cell-based; conditions: PANC-1, 24 h; outline: as §1
[7] = Antiproliferative activity against human DU145 cells assessed as reduction in cell viability after 72 hrs by MTT assay; format: functional, cell-based; conditions: DU-145, 72 h; outline: as §1

## CC(=O)Oc1ccccc1C(=O)NCC[Se]C#N
NCI-H460
  IC50: > 50 µM
[1]
  IC50: > 50 µM
HCT-116 [2]
  Activity: 24%
HCT-116 [3]
  inhibition: Active
HCT-116 [4]
  Activity: 8.3%
HCT-116 [5]
  Activity: 76.8%
MDA-MB-231
  IC50: 21.1 µM
[6]
  IC50: 12.1 µM
[7]
  IC50: 2.9 µM
